The nature of experiment [1]: Her2 expression decrease, cell viability multiplex – SKBR3 breast tumor cells, AlphaScreen, ATP viability, primary screen (AID 461;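 active = Her2 level under about 52% in both replicate screens, with viability over 70% of control, limit read from the data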;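 for Her2 level: lower value means less Her2 protein in the cells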;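 for viability: percent of carrier control wells set as 100% viability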). The settings on record: SKBR3 Her2 protein level, 18-24 h, measured here: SKBR3 viability, ATP luminescence, at 10 µM. A general note: Alpha assays give light when donor and acceptor beads are brought close together.
Experiment [2] has as its target Receptor tyrosine-protein kinase erbB-2 (Homo sapiens) (UniProt P04626). The description is as above. To be noted: 18-24 h, at 10 µM, stronger effect = lower value.
Experiment [3] in a line: reduced viability of SK-BR-3 breast cancer cells – cell-based, 24 h, human, pilot screen (AID 572;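 active = viability at or below 10% of carrier control in both of two separate runs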;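 note: compound exposure lasted between 18 and 24 h rather than exactly 24 h; 100% = carrier-treated control wells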). The settings on record: SK-BR-3 viability, CellTiter-Glo luminescence, at 10 µM, stronger effect = lower value. On the technique in general: ATP-based viability assays read luminescence as a measure of living cells.
The nature of experiment [4]: HUVEC growth inhibition – cell-based, human, primary screen (AID 575;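 active = viability at or below 30% in both replicate assays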;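 note: 100% = median of untreated cell wells with 0.1% DMSO on each plate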). The settings on record: HUVEC proliferation, CellTiter-Glo luminescence, 72 h; at 10 µM; stronger effect = lower value. The method in brief: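 system = HUVEC primary cells | amount = 1250 cells/well | buffer or medium = supplemented EBM, 2% fetal bovine serum | dosing = single-point 10 µM, DMSO 0.1% final | times = 72 h compound incubation | detection = CTG luminescence | read-out = % viability relative to median vehicle-well signal on each plate | control set = vehicle and MePR control wells | format = collagen-coated 384-well format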

Experiment [5] can be described thus: H69AR cell proliferation blockers – human, duplicate replicates, primary screen (AID 580;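 active = viability at or under a set limit in both replicates, limit being median viability minus 3 SD, cut at about 48% in these data, passing the limit was not always enough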;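 note: 100% = mean luminescence of untreated wells and 0% = no signal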). To be noted: H69AR lung tumor cells viability, ATP luminescence, 72 h; at 10 µM; stronger effect = lower value.
Experiment [6] can be described thus: MRP1 drug-resistance reversers in H69AR cells – cell-based, doxorubicin co-treatment, pilot screen (AID 601). To be noted: CellTiter-Glo, 72 h, at 10 µM; for differential viability (reversal): stronger effect = higher value.
Experiment [7] can be described thus: yeast transport mutant growth inhibition pilot in 384-well plates, post-Golgi transport modulator project (AID 636; in the data active = inhibition above about 31%). The settings on record: absorbance 615 nm, about 18 h, stronger effect = higher value.
Experiment [8] in a line: growth suppression of yeast trafficking mutant, preliminary HTS, modulators of trafficking downstream of Golgi apparatus project, 1536-format plate, OD 615 nm (AID 637; in the data active = inhibition above about 30%). The settings on record: yeast transport mutant growth, absorbance 615 nm, 18 h; stronger effect = higher value.
The mark [9] stands for this setting: H69AR cells + 2 uM doxorubicin, measured here: viability with 2 uM doxorubicin, stronger effect = lower value.
Setting [10] is: H69AR cells, compound alone cytotoxicity.

The source made the active and inactive calls.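 Rule for the calls, unless noted: active = viability loss from added drug above about 55%, and viability with drug at most 40%, in both replicates (limit read from the data, passing the limit was not always enough); inconclusive = both conditions met in only one replicate; inactive = neither replicate meets both conditions.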

Receptor tyrosine-protein kinase erbB-2 (Homo sapiens), sequence (P04626 whole entry, looked up): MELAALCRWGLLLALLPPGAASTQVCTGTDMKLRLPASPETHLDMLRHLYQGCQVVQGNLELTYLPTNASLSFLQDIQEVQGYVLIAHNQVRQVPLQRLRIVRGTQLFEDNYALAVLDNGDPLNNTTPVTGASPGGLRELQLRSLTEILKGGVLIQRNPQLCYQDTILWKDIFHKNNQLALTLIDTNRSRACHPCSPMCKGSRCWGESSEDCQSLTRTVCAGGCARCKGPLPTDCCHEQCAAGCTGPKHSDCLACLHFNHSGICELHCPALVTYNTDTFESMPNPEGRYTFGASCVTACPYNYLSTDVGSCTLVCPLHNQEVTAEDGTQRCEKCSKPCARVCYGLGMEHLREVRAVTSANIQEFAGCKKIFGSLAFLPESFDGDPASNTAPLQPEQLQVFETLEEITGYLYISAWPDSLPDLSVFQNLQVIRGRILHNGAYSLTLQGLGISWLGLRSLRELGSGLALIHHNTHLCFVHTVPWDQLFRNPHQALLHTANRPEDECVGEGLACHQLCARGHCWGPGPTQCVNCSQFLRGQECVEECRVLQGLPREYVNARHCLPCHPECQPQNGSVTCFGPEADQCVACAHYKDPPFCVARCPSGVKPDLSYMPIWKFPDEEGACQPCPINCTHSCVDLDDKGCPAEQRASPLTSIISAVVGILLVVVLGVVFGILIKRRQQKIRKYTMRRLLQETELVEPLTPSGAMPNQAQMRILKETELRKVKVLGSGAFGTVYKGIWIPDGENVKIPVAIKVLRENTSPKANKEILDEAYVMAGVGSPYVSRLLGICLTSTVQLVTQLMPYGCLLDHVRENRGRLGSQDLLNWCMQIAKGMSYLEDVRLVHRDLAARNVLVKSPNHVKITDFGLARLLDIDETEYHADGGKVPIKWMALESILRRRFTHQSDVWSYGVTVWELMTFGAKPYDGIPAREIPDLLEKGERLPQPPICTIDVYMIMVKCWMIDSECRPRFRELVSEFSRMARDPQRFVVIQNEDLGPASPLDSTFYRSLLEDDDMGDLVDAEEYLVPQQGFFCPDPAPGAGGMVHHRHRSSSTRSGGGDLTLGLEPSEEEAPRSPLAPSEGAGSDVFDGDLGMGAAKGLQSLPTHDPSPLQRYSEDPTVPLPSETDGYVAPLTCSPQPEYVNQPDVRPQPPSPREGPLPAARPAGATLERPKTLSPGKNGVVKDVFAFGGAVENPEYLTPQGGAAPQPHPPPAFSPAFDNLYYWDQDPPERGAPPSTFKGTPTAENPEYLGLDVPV

With `CC(COc1ccccc1)NC(C)C(O)c1ccc(O)cc1` (configuration not stated), the viability (in general, a read-out of living cells in per cent, often relative to untreated cells) in experiment [1] was 97%; in experiment [3] it was 97% (inactive); in experiment [4], 88.5% (inactive); in experiment [5], 88.6% (inactive); in experiment [6] (setting [9]) it was 106%; in experiment [6] (setting [10]), 88.6%. Moreover, the Her2 level in experiment [2] was 105% (inactive). Besides, the differential viability (reversal) in experiment [6] (H69AR cells + 2 uM doxorubicin) was -17.2% (inactive).

Regarding `CCOC(=O)c1ccc(NC(=O)CSCc2ccco2)cc1`, the viability is 108% in experiment [1]; 108% (inactive) in experiment [3]; 81.9% (inactive) in experiment [4]; 87.7% (inactive) in experiment [5]; 79.4% in experiment [6] (setting [9]); 87.7% in experiment [6] (setting [10]). Also, in experiment [2], the Her2 level is 100% (inactive). Further, in experiment [6] (H69AR cells + 2 uM doxorubicin), the differential viability (reversal) was 8.33% (inactive). Also, the inhibition (as a rule, the change of the read-out against control, counted positive when it falls) in experiment [7] was -5.45% (inactive); in experiment [8], -2.62% (inactive).

`COc1cc(OC)cc(C(=O)N2c3ccc(F)cc3CCC2C)c1` (configuration not stated): the viability is 94.5% in experiment [1]; 94.5% (inactive) in experiment [3]; 112% (inactive) in experiment [4]; 97.5% (inactive) in experiment [5]; 90.7% in experiment [6] (setting [9]); 97.5% in experiment [6] (setting [10]). The Her2 level in experiment [2] was 89% (inactive). The differential viability (reversal) in experiment [6] (H69AR cells + 2 uM doxorubicin) was 6.82% (inactive). Besides, the inhibition in experiment [7] is -0.14% (inactive); in experiment [8] it was -3.02% (inactive).

For `CC(C)(S)[C@@H](N)C(=O)O`, the viability in experiment [1] is 102%; in experiment [3], 102% (inactive); in experiment [4] it was 106% (inactive); in experiment [5], 110% (inactive); in experiment [6] (setting [9]), 94.3%; in experiment [6] (setting [10]) it was 110%. The Her2 level in experiment [2] was 93% (inactive). Also, the differential viability (reversal) in experiment [6] (H69AR cells + 2 uM doxorubicin) is 15.4% (inactive).

Take `NC(Cc1ccc(Oc2ccc(O)cc2)cc1)C(=O)O` (configuration not stated): the viability was 92.5% in experiment [1]; 92.5% (inactive) in experiment [3]; 107% (inactive) in experiment [4]; 80.8% (inactive) in experiment [5]; 73.1% in experiment [6] (setting [9]); 80.8% in experiment [6] (setting [10]). The Her2 level in experiment [2] was 97% (inactive). The differential viability (reversal) in experiment [6] (H69AR cells + 2 uM doxorubicin) is 7.61% (inactive).

Consider `COc1ccc(OC)c(NC(=O)CSc2ncccc2C(=O)O)c1`, for which the viability was 104% in experiment [1]; 104% (inactive) in experiment [3]; 100% (inactive) in experiment [4]; 104% (inactive) in experiment [5]; 96.4% in experiment [6] (setting [9]); 104% in experiment [6] (setting [10]). The Her2 level in experiment [2] was 98% (inactive). Further, the differential viability (reversal) in experiment [6] (H69AR cells + 2 uM doxorubicin) was 7.42% (inactive). The values for the inhibition in experiment [7] and in experiment [8] were -3.29% (inactive) and -3.45% (inactive), respectively.

Take `NS(=O)(=O)c1cc2c(cc1Cl)NC(C(Cl)Cl)NS2(=O)=O` (configuration not stated): the viability was 102% in experiment [1]; 102% (inactive) in experiment [3]; 106% (inactive) in experiment [4]; 93.9% (inactive) in experiment [5]; 104% in experiment [6] (setting [9]); 93.9% in experiment [6] (setting [10]). Moreover, in experiment [2], the Her2 level was 112% (inactive). Moreover, in experiment [6] (H69AR cells + 2 uM doxorubicin), the differential viability (reversal) was -9.8% (inactive).

On to `CN(C(=O)COc1cc(=O)n(C)c2ccccc12)c1ccc(Br)cc1`, for which the viability in experiment [1] is 100%; in experiment [3], 100% (inactive); in experiment [4], 74.5% (inactive); in experiment [5], 82.5% (inactive); in experiment [6] (setting [9]), 78.3%; in experiment [6] (setting [10]), 82.5%. Also, the Her2 level in experiment [2] is 104% (inactive). In addition, the differential viability (reversal) in experiment [6] (H69AR cells + 2 uM doxorubicin) is 4.22% (inactive). Moreover, the inhibition in experiment [7] was -1.87% (inactive); in experiment [8], -4.1% (inactive).

On to `O=C(CSc1nnc(COc2ccc(Cl)cc2)o1)N1CCN(c2ccccc2)CC1`, for which the viability in experiment [1] was 100%; in experiment [3], 100% (inactive); in experiment [4], 57% (inactive); in experiment [5] it was 90.2% (inactive); in experiment [6] (setting [9]), 92.4%; in experiment [6] (setting [10]), 90.2%. For the same molecule, the Her2 level in experiment [2] is 83% (inactive). Also, the differential viability (reversal) in experiment [6] (H69AR cells + 2 uM doxorubicin) was -2.18% (inactive). For the same molecule, the values for the inhibition in experiment [7] and in experiment [8] were -3.2% (inactive) and 3.11% (inactive), respectively.

`CC(=O)OCC(=O)c1ccc2ccn(C(C)=O)c2c1`: the viability in experiment [1] is 106%; in experiment [3], 106% (inactive); in experiment [4], 94.9% (inactive); in experiment [5] it was 90.5% (inactive); in experiment [6] (setting [9]), 92.5%; in experiment [6] (setting [10]) it was 90.5%. Also, in experiment [2], the Her2 level was 89% (inactive). Further, in experiment [6] (H69AR cells + 2 uM doxorubicin), the differential viability (reversal) is -1.94% (inactive). The inhibition in experiment [7] is -5.33% (inactive); in experiment [8], 3.11% (inactive).

Turning to `CCOC(=O)c1[nH]c(C)c(C(=O)NCc2ccccn2)c1C`, the viability is 134% in experiment [1]; 134% (inactive) in experiment [3]; 83.4% (inactive) in experiment [4]; 102% (inactive) in experiment [5]; 96.8% in experiment [6] (setting [9]); 102% in experiment [6] (setting [10]). Further, the Her2 level in experiment [2] is 115% (inactive). Besides, the differential viability (reversal) in experiment [6] (H69AR cells + 2 uM doxorubicin) was 4.79% (inactive). The inhibition in experiment [7] was -5.07% (inactive); in experiment [8] it was 9.37% (inactive).

As for `COc1ccc(S(=O)(=O)C(C#N)c2nc3ccccc3nc2N2CCCC(C)C2)cc1` (configuration not stated), the viability in experiment [1] is 112%; in experiment [3] it was 112% (inactive); in experiment [4], 51.2% (inactive); in experiment [5] it was 75.5% (inactive); in experiment [6] (setting [9]), 86%; in experiment [6] (setting [10]), 75.5%. Further, the Her2 level in experiment [2] is 102% (inactive). In addition, in experiment [6] (H69AR cells + 2 uM doxorubicin), the differential viability (reversal) is -10.6% (inactive). For the same molecule, the inhibition in experiment [7] is -2.21% (inactive); in experiment [8], 6.67% (inactive).

The record behind these values is PubChem BioAssay.
